The nature of series [1]: Hemolytic activity in rabbit RBC assessed as hemolysis after 60 mins by microtitre plate reader analysis. As to conditions: erythrocyte, 1 h. It counts as ADME, cell-based, Oryctolagus cuniculus. The method in brief:
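Rabbit erythrocytes at 2% (5 × 10⁸ RBC/mL) in PBS, pH 7.4, exposed to serially diluted compounds for 60 min at 37 °C. Hemolysis was read as absorbance at 541 nm, and percentage hemolysis was calculated by the routine method.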

Series [2] relates to Vesicular stomatitis virus. The experiment in a line: Antiviral activity against Vesicular stomatitis virus assessed as blockage of VSV pseudo paricle entry to human Hep3B cells at 5 uM after 72 hrs. The series is classed as functional, Hep 3B2.
In series [3] the test system is Vesicular stomatitis virus. As to the kind of experiment: Antiviral activity against Vesicular stomatitis virus assessed as blockage of VSV pseudo paricle entry to human Hep3B cells at 1 uM after 72 hrs. The series is classed as functional, Hep 3B2.
For series [4], the system named is Hepatitis C virus. As to the kind of experiment: Antiviral activity against Hepatitis C virus assessed as blockage of HCV pseudo paricle entry to human Hep3B cells at 5 uM after 72 hrs. It counts as functional, Hepacivirus hominis, Hep 3B2.
In series [5] the test system is Hepatitis C virus. As to the kind of experiment: Antiviral activity against Hepatitis C virus assessed as blockage of HCV pseudo paricle entry to human Hep3B cells at 1 uM after 72 hrs. It counts as functional, Hepacivirus hominis, Hep 3B2.

For 13 compounds, Activity results are on record in ChEMBL document CHEMBL2390833, “Elucidation of the pharmacophore of echinocystic acid, a new lead for blocking HCV entry” (Eur J Med Chem, 2013).

Structures are written as SMILES.

In the case of `CC1(C)CC[C@]2(C(=O)O)[C@H](O)C[C@]3(C)C(=CC[C@@H]4[C@@]5(C)CCC(=O)C(C)(C)[C@@H]5CC[C@]43C)[C@@H]2C1`, the Activity entry is on record as “Non-toxic” in series [1]; 13.6% in series [2]; -2.5% in series [3]; 41.6% with Hepatitis C virus [4]; 7.5% in the series with Hepatitis C virus [5].

For `CC1(C)CC[C@@]2(C(=O)O)C(=C3C=C[C@@H]4[C@@]5(C)[C@H](O)C[C@H](O)C(C)(C)[C@@H]5CC[C@@]4(C)[C@]3(C)C[C@H]2O)C1`, the Activity is recorded as 5.9% in series [2], -15.8% in series [3], 26.3% in the series on Hepatitis C virus [4] and 2.3% in the series with Hepatitis C virus [5].

For the compound `CC1(C)CC2=C3C=C[C@@H]4[C@@]5(C)CC[C@H](O)C(C)(C)[C@@H]5CC[C@@]4(C)[C@]3(C)C[C@@H](O)[C@@]23C[C@@H]1OC3=O`, the Activity result was “Non-toxic” in series [1]; -10.3% in series [2]; -16.2% in series [3]; 31.7% with Hepatitis C virus [4]; 11.6% in the series on Hepatitis C virus [5].

Consider `CC1(C)C[C@H]2C3=CC[C@@H]4[C@@]5(C)[C@H](O)C[C@H](O)C(C)(C)[C@@H]5CC[C@@]4(C)[C@]3(C)C[C@@H](O)[C@@]23C[C@@H]1OC3=O`, for which the Activity result in series [1] is “Non-toxic”; in series [2] it was 19.2%; in series [3], 1.8%; with Hepatitis C virus [4], 72.6%; in the series with Hepatitis C virus [5], 28.9%.

For `CC1(C)CC[C@@]2(C(=O)O)C(=C3C=C[C@@H]4[C@@]5(C)CC[C@H](O)C(C)(C)[C@@H]5C[C@H](O)[C@@]4(C)[C@]3(C)C[C@H]2O)C1`, the Activity is reported as -4.4% in series [2], -13.7% in series [3], 31.9% with Hepatitis C virus [4] and 22.2% in the series with Hepatitis C virus [5].

Take `CC1(C)C[C@H]2C3=CC[C@@H]4[C@@]5(C)CC[C@H](O)C(C)(C)[C@@H]5[C@H](O)C[C@@]4(C)[C@]3(C)C[C@@H](O)[C@@]23C[C@@H]1OC3=O`: the Activity result in series [1] is given as “Non-toxic”; in series [2], -24%; in series [3], -8.3%; in the series on Hepatitis C virus [4], 4.7%; in the series on Hepatitis C virus [5] it was -1%.

Turning to `CC1(C)C[C@H]2C3=CC[C@@H]4[C@@]5(C)CC[C@H](O)C(C)(C)[C@@H]5CC[C@@]4(C)[C@]3(C)C[C@@H](O)[C@@]2(C(=O)O)C[C@@H]1O`, the Activity in series [2] is 33.2%; in series [3], 20.7%; with Hepatitis C virus [4], 18.4%; in the series on Hepatitis C virus [5] it was -5.7%.

For the compound `CC1(C)CC[C@]2(C(=O)O)[C@H](O)C[C@]3(C)C(=CC[C@@H]4[C@@]5(C)[C@H](O)C[C@H](O)C(C)(C)[C@@H]5CC[C@]43C)[C@@H]2C1`, the Activity result in series [1] is “Non-toxic”; in series [2], 11.8%; in series [3] it was 7.9%; with Hepatitis C virus [4], 35.2%; in the series on Hepatitis C virus [5], 14.3%.

On to `CC1(C)CC[C@]2(C(=O)O)[C@H](O)C[C@]3(C)C(=CC[C@@H]4[C@@]5(C)CC[C@H](O)C(C)(C)[C@@H]5CC[C@]43C)[C@H]2C1` [ECHINOCYSTIC ACID], for which the Activity in series [2] is recorded as -0.1%; in series [3], -0.1%; in the series with Hepatitis C virus [4] it was 75.5%; in the series with Hepatitis C virus [5], 21.3%.

Consider `CC1(C)[C@@H](O)CC[C@]2(C)[C@H]3CC=C4[C@@H]5C[C@](C)(CO)CC[C@]5(C(=O)O)[C@H](O)C[C@@]4(C)[C@]3(C)CC[C@@H]12`, for which the Activity result is reported as “Non-toxic” in series [1]; 3.6% in series [2]; -2.5% in series [3]; 36.5% in the series on Hepatitis C virus [4]; 16.5% in the series on Hepatitis C virus [5].

`CC1(C)C(=O)CC[C@]2(C)[C@H]3CC=C4[C@@H]5C[C@](C)(CO)CC[C@]5(C(=O)O)[C@H](O)C[C@@]4(C)[C@]3(C)CC[C@@H]12`: the Activity in series [2] is listed as 10.7%; in series [3], -20%; with Hepatitis C virus [4] it was -3.3%; in the series with Hepatitis C virus [5], 3.1%.

Take `CC1(C)C[C@H]2C3=CC[C@@H]4[C@@]5(C)CC[C@H](O)C(C)(C)[C@@H]5CC[C@@]4(C)[C@]3(C)C[C@@H](O)[C@@]23C[C@@H]1OC3=O`: the Activity result in series [1] is “Non-toxic”; in series [2], -12.1%; in series [3], -17.3%; with Hepatitis C virus [4], 31.9%; with Hepatitis C virus [5], 13.9%.

For `CC1(C)CC[C@]2(C(=O)O)[C@H](O)C[C@]3(C)C(=CC[C@@H]4[C@@]5(C)CC[C@H](O)C(C)(C)[C@@H]5C[C@H](O)[C@]43C)[C@@H]2C1`, the Activity result is recorded as “Non-toxic” in series [1]; 5.6% in series [2]; 1.6% in series [3]; 53.5% in the series on Hepatitis C virus [4]; 30.4% in the series with Hepatitis C virus [5].
